Reference: ChEMBL document CHEMBL1137076, “New arylpiperazine 5-HT(1A) receptor ligands containing the pyrimido[2,1-f]purine fragment: synthesis, in vitro, and in vivo pharmacological evaluation” (J Med Chem, 2004)

Experiments:
[1] = target: 5-hydroxytryptamine receptor 2A (Rattus norvegicus, UniProt P14842); assay: Ability to bind to central serotonin 5-hydroxytryptamine 2A receptor in vitro in cortex of the rat brain using [3H]ketanserin radioligand; type: tissue-based
How it was run: (§1)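 Competition binding in rat brain tissue: hippocampus with [3H]-8-OH-DPAT (5-HT1A); cortex with [3H]-ketanserin (5-HT2A) or [3H]-prazosin (α1). Ki from at least three experiments using 10–14 concentrations (10⁻¹⁰–10⁻⁵ M), each in triplicate.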

[2] = target: T1, 5-hydroxytryptamine receptor 1A (Mus musculus) (UniProt Q64264); assay: Compound was tested for hypothermia with the activation of presynaptic 5-HT1A receptor agonist (8-OH-DPAT) in mice; Antagonist; type: functional; conditions: filed as antagonist
T1 sequence (whole entry): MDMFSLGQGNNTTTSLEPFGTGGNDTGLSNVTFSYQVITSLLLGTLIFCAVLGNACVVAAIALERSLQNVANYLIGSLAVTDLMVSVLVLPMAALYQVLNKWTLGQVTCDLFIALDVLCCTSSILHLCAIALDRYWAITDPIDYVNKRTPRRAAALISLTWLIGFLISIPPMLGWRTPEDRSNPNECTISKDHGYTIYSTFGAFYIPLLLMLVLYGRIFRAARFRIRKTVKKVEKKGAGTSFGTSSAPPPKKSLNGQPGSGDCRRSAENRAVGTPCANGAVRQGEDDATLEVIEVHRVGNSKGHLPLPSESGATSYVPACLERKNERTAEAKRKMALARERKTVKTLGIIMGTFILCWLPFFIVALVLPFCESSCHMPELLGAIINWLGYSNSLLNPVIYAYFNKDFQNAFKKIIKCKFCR

Mus musculus = species: Mus musculus; assay: Ability to inhibit 8-OH-DPAT-induced hypothermia was taken as a measure of presynaptic antagonistic activity; Antagonist; type: functional, organism-based; conditions: filed as antagonist
[3] = target: T2, 5-hydroxytryptamine receptor 1A (Rattus norvegicus, UniProt P19327); assay: Ability to bind to central serotonin 5-hydroxytryptamine 1A receptor in vitro in hippocampus of the rat brain using [3H]8-OH-DPAT radioligand; type: tissue-based; how it was run: as §1
T2 sequence (P19327 whole entry): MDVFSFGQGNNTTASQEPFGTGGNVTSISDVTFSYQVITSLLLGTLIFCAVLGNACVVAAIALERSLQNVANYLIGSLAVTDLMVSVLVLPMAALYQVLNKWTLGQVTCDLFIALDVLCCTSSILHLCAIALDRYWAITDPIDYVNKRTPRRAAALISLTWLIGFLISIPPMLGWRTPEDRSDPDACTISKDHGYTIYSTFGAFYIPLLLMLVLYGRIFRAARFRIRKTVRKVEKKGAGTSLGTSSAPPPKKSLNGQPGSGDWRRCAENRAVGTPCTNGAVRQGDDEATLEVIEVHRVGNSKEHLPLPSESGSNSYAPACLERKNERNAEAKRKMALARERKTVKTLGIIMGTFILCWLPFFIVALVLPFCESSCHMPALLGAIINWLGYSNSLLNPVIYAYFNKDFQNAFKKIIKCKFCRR

5-hydroxytryptamine receptor 2A, sequence (P14842 whole entry): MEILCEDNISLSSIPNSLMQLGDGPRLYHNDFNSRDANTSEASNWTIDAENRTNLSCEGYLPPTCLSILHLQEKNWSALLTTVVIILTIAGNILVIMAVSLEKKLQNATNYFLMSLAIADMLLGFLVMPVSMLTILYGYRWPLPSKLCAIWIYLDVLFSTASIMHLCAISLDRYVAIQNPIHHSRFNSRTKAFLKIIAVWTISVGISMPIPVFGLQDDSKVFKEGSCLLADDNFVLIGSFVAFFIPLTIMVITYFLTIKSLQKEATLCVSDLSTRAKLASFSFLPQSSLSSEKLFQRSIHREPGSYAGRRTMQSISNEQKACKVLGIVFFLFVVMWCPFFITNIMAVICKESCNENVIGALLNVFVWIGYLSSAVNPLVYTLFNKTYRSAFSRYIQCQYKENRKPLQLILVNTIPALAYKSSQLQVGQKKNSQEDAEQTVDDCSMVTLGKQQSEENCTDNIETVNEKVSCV

- Ki [1]: 326 nM
- Functional profile [2]: Antagonist
- Ki [3]: 11.5 nM
Structure (SMILES): Cn1c(=O)c2c(nc3nc(NCCN4CCN(c5ccccc5)CC4)ccn32)n(C)c1=O
- Functional profile (Mus musculus): Antagonist
